Screening results: PubChem BioAssay, several laboratories
In the library only some 9.6% were active in any assay of this set; here they are far more common.
APP transl inh: inhibitors of APP translation via 5'UTR reporter, primary screen, APP 5'UTR luciferase, SH-SY5Y cells | inhibition, % at 2 µM | AID 1285, 2008 | actives 0.82% (n = 190,000) | SH-SY5Y APP 5'UTR-luciferase reporter, luminescence;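 active = inhibition above a set limit, derived from the sample mean plus 3 SD, cut at about 45% in these data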
b-catenin transl: modulators of beta-catenin nuclear translocation, primary screen, imaging, HeLa cells, immunofluorescence, high-content. nuclear translocation activity, % at 5 µM. actives 0.3% (n = 190,000);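 active = nuclear translocation activity above 50% at 5 µM, with a well cell count of 50 or more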;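 also: per-cell ratio of nuclear to cytoplasmic median beta-catenin stain intensity; plate controls were DMSO negative control for no effect and GSK-3 inhibitor IX positive control for full effect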
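Technique: fluorescence imaging of beta-catenin antibody stain plus DAPI / Material: human HeLa cell line / Incubation: compound treatment 24 h, 37°C, 5% CO2 / Read-out basis: % activation of per-cell nuclear versus cytoplasmic median beta-catenin signal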
BaF3 tox: parental Ba/F3 cell viability inhibition, counter-screen for JAK2V617F inhibitor project, murine pro-B, CellTiter-Glo luminescence. CellTiter-Glo ATP luminescence. inhibition, % at 5.6 µM. actives 1.1% (n = 220,000);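 active = inhibition above a per-campaign cutoff, the mean inhibition of all tested compounds plus 3 SD, cut at about 27% in these data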;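 also: 0% = DMSO wells and 100% = JAK Inhibitor I control wells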
Ba/F3 V617F tox: reduced viability of JAK2V617F-dependent Ba/F3 cells, primary screen, JAK2V617F inhibitor project, cell-based, Ba/F3 EpoR-JAK2V617F, luminescence; ATP luminescence; inhibition, % at 5.6 µM; actives 1.1% (n = 220,000); AID 1446, 2008;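 active = inhibition above the campaign mean plus 3 SD over all tested compounds, cut at about 24% in these data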;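 also: cytokine-independent growth of Ba/F3 cells driven by EpoR plus mutant JAK2; 0% = DMSO-treated cells and 100% = JAK inhibitor I control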
MT stabilizer: microtubule stabilizers in HeLa cells, primary screen, imaging, high-content imaging. % tubulin-high responders, % at 10 µM. AID 2205, 2009. HeLa tubulin immunostaining HCS, 24 h; share of cells brighter than vehicle mean+2SD. actives 0.83% (n = 200,000);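 active = plate Z-score above 3 for both tubulin-high and condensed-nucleus cell shares, with cell loss under 80%, at 10 µM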;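 also: anti alpha tubulin signal scored within the nucleus-defined area of each cell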
Lmaj promast: Leishmania major promastigote growth inhibition, primary screen. Leishmania major promastigotes, resazurin fluorescence viability. inhibition, % at 10 µM. actives 9% (n = 200,000). AID 1063, 2008; in the data active = inhibition above about 50%;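 also: promastigotes grown with compound for 44 hours at 28 °C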
Active calls of the source: *; nt = not tested or not shown.

SMILES	APP transl inh	b-catenin transl	BaF3 tox	Ba/F3 V617F tox	MT stabilizer	Lmaj promast
N=c1n(Cc2ccccc2)c2ccccc2n1CC(O)COc1ccc(Cl)cc1Cl (stereo not drawn)	-19	28	10	3	22	100*
O=C1CC(c2ccc3c(c2)OCO3)c2cc3c(cc2N1)OCCO3 (stereo not drawn)	5	-1	5	3	3	31
CCc1ccc2nc(N=C(N)N)nc(C)c2c1	-14	4	45*	50*	4	96*
COCCNC(=S)NC(=O)c1ccc(C(C)(C)C)cc1	-10	4	11	1	1	5
Cc1csc2sc(-c3ccnc(SCC(=O)NCc4ccccc4)n3)c(C)c12	nt	1	60*	81*	nt	nt
COc1ccc(NC(=S)Nc2ccc(N(C)C(C)=O)cc2)cc1	-5	8	18	8	3	2
Cc1cc(Cl)ccc1NC(=O)CCC(=O)N/N=C/c1cc([N+](=O)[O-])ccc1O	5	0	10	6	3	92*
CCc1cccc(OCCCCNCCOC)c1	14	-5	1	-4	1	90*
CCC(C)NC(=O)Cc1c(OC)ccc2cc(Br)ccc12 (stereo not drawn)	-29	0	4	1	5	-3
O=C(OCCN1C(=O)c2cccc3c(N4CCOCC4)ccc(c23)C1=O)c1ccccc1Cl	15	nt	7	4	14*	86*
C=CCNC(=O)COc1ccc(S(=O)(=O)NC2CCCCC2)cc1	-1	0	3	2	3	-5
CC(=O)n1c(Cl)c(NC(=O)CCl)c2ccccc21	75*	2	4	3	6	41
O=C(c1cccc(C(F)(F)F)c1)C1CCCN(Cc2cccc(OCCO)c2)C1 (stereo not drawn)	-14	0	-1	-1	3	8
Cc1ccc(-c2cc(C(F)(F)F)n3nc(C(=O)Nc4ccon4)cc3n2)cc1C	nt	1	-5	-2	nt	nt
COc1ccc(C(=O)C2CCN(C(=S)NCC3CCCO3)CC2)cc1 (stereo not drawn)	5	0	8	6	2	-5
S=C(NCCN1CCOCC1)Nc1ccccc1Cl	5	-6	4	-2	2	0
CC(CCc1ccccc1)NC(=O)C1CCN(S(=O)(=O)N2CCCCC2)CC1 (stereo not drawn)	9	2	1	0	4	7
N#CC1=C(N)N2C(=C(C#N)C13CCCCC3)SC1CCCCC12O (stereo not drawn)	-32	-1	2	-1	4	25
O=C(NC(=S)Nc1ccc2c(c1)OCCO2)c1cccc2ccccc12	-12	-3	0	-5	6	-4
CCOC(=O)C1=C(O)/C(=C\c2ccc(CNS(=O)(=O)c3ccc(Br)cc3)o2)N=C1C	11	-2	-3	-3	2	66*
COc1ccc(-c2cc(C(=O)Nc3cc(S(=O)(=O)N4CCOCC4)ccc3N3CCOCC3)c3ccccc3n2)cc1	29	2	7	0	4	65*
O=C(Cn1nnc2ccccc21)NNC(=S)NC1CCCCC1	22	-1	4	-5	3	-4
CCOC(=O)C(=CNc1ccc(NC2=NCC(C)S2)cc1)C(=O)OCC (stereo not drawn)	33	-3	1	16	2	15
Cc1nc2ccccc2nc1CN1CCC(CO)(CC2CCCCO2)CC1 (stereo not drawn)	-11	-2	5	0	4	69*
O=C(NCc1cccnc1)c1nn2cccnc2c1Cl	-4	2	0	1	4	7
SMILES	APP transl inh	b-catenin transl	BaF3 tox	Ba/F3 V617F tox	MT stabilizer	Lmaj promast
CN1\C(=C/C=C/C=C/C=[N+](C)C)C(C)(C)c2ccccc21	10	nt	33*	38*	91	98*
O=C1/C(=C/c2ccccc2)NC(=S)N1C(c1ccccc1)c1ccccc1	-13	61*	1	-3	36*	2
Cc1ccsc1C1CC(=O)OC2=C1C(=O)CC(C)(C)C2 (stereo not drawn)	-12	-2	9	10	2	2
CC1(C)CC(=O)C2=C(C1)Nc1ccccc1NC2c1ccc2c(c1)OCO2 (stereo not drawn)	-8	-2	3	-4	5	51*
COc1ccc(C(=O)C[n+]2cc(-c3ccc(OC)cc3)n3c2CCCC3)cc1	-16	0	64*	65*	2	99*
Cc1ccc(C=Nc2ccccc2C(=O)Nc2ccccc2)cc1	19	-2	7	0	4	4
c1csc(CNc2ncnc3sccc23)c1	3	nt	36*	34*	3	9
C=CCC(C)(NCc1ccccc1)c1ccc(C)cc1 (stereo not drawn)	-9	nt	6	0	3	69*
O=C(COc1ccc([N+](=O)[O-])cc1)Nc1ccc2c(c1)OCO2	2	0	10	3	12*	-8
Cc1ccccc1NC(=O)CSC1=C(C#N)C(c2ccsc2)CC(=O)N1 (stereo not drawn)	1	-3	3	-1	26*	0
C/C(=N\n1nnnc1Nc1ccccc1)c1ccc(N)cc1	-15	1	7	5	7	2
C/C(=N\NC(=O)C1CCCN(S(=O)(=O)c2ccccc2)C1)c1ccccn1 (stereo not drawn)	46*	5	1	0	2	99*
COc1cc2nc(C3CCC3)nc(N3CCN(c4ccccc4OC)CC3)c2cc1OC	11	nt	5	-1	2	58*
Cc1ccc(S(=O)(=O)N2C(=O)c3cccc4cccc2c34)cc1	nt	1	1	-5	nt	nt
COc1ccc(OCc2cccc(C(=O)Nc3ccc(CN4CCCCC4)cc3)c2)cc1	-107	0	9	4	4	78*
O=C(Nc1ccccc1)C1=C[C@@H](c2csc3ccccc23)C[C@@H](OCc2ccc(CO)cc2)O1	-3	16	3	2	19	58*
COc1ccc(C(O)C(CN2CCOCC2)c2ccccc2)cc1F (stereo not drawn)	-7	-1	6	2	3	86*
CCOC(=O)C1CCN(CC(O)COc2ccc(C(=O)CC)cc2)CC1 (stereo not drawn)	10	1	1	1	4	94*
COc1ccc(Cc2[nH]n3c(=O)cc(C(C)C)nc3c2-c2ccccc2)cc1	13	0	4	3	12	97*
CCOc1ccccc1NC(=O)NC(C)c1ccncc1 (stereo not drawn)	-9	2	3	-1	3	-1
O=C(CN1CCCC1)Nc1c2c(nc3ccccc13)N(Cc1ccccc1)CC2	21	-1	3	-3	2	51*
O=[N+]([O-])c1cc2c(cc1/C=N/n1c(-c3ccccn3)n[nH]c1=S)OCO2	-4	nt	13	5	3	53*
